Laboratory results: ChEMBL document CHEMBL2040734, “Benzothiazoles: search for anticancer agents” (2012)

What was measured:
Type in all cases: functional
SK-OV-3 = assay: Cytotoxicity against human SKOV3 cells assessed as cell growth at 0.01 uM after 48 hrs by sulforhodamine B assay; conditions: SK-OV-3, 48 h, read-out: Activity
SN12C = assay: Cytotoxicity against human SN12C cells assessed as cell growth at 0.01 uM after 48 hrs by sulforhodamine B assay; conditions: read-out: Activity
HL-60(TB) = assay: Cytotoxicity against human HL-60(TB) cells assessed as cell growth at 0.1 uM after 48 hrs by sulforhodamine B assay; conditions: HL-60, 48 h, read-out: Activity
Outline: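 NCI five-dose screen on the HL-60(TB) leukaemia line, grown in RPMI 1640 with 5% FBS and 2 mM L-glutamine and plated for 24 h before dosing. DMSO stocks were diluted in medium. Cells were exposed 48 h at 37 °C, then settled cells were fixed in 16% TCA (final) and stained with SRB, absorbance 515 nm. Percent growth = (Ti−Tz)/(C−Tz)×100, or (Ti−Tz)/Tz×100 when Ti<Tz.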

HT-29 [1] = assay: Cytotoxicity against human HT-29 cells assessed as cell growth at 0.1 uM after 48 hrs by sulforhodamine B assay; conditions: HT-29, 48 h, read-out: Activity
Outline: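 Five-dose NCI panel run at 0.01, 0.1, 1, 10 and 100 µM. Cells were in RPMI 1640 with 5% FBS and 2 mM L-glutamine, seeded at 5000–40,000 cells/well and pre-incubated 24 h. Drug was diluted from a DMSO stock into medium with 50 µg/ml gentamicin. Exposure was 48 h at 37 °C, 5% CO2. Cells were fixed with cold TCA and stained with 0.4% SRB, read at 515 nm. Percent growth came from time-zero, control and test absorbances.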

M14 = assay: Cytotoxicity against human M14 cells assessed as cell growth at 0.1 uM after 48 hrs by sulforhodamine B assay; conditions: M14, 48 h, read-out: Activity
OVCAR-3 [2] = assay: Cytotoxicity against human OVCAR3 cells assessed as cell growth at 0.1 uM after 48 hrs by sulforhodamine B assay; conditions: OVCAR-3, 48 h, read-out: Activity
PC-3 [3] = assay: Cytotoxicity against human PC3 cells assessed as cell growth at 100 uM after 48 hrs by sulforhodamine B assay; conditions: PC-3, 48 h, read-out: Activity
SK-MEL-2 = assay: Cytotoxicity against human SK-MEL-2 cells assessed as cell growth at 1 uM after 48 hrs by sulforhodamine B assay; conditions: SK-MEL-2, 48 h, read-out: Activity
MCF7 = assay: Cytotoxicity against human MCF7 cells assessed as cell growth at 1 uM after 48 hrs by sulforhodamine B assay; conditions: MCF7, 48 h, read-out: Activity
A549 = assay: Cytotoxicity against human A549 cells assessed as cell growth at 10 uM after 48 hrs by sulforhodamine B assay; conditions: A549, 48 h, read-out: Activity
Outline: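 NCI-60 five-dose screen. Cells were grown in RPMI 1640 with 5% FBS and 2 mM L-glutamine and preincubated 24 h. Compound (DMSO stock) was tested at 0.01, 0.1, 1, 10 and 100 µM for 48 h at 37 °C. Cells were fixed in situ with cold TCA (final 10%) and stained with 0.4% SRB. A515 was read, and percent growth was calculated against time-zero and control plates.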

KM12 = assay: Cytotoxicity against human KM12 cells assessed as cell growth at 10 uM after 48 hrs by sulforhodamine B assay; conditions: KM12, 48 h, read-out: Activity
U-251 = assay: Cytotoxicity against human U251 cells assessed as cell growth at 10 uM after 48 hrs by sulforhodamine B assay; conditions: U-251, 48 h, read-out: Activity
OVCAR-3 [4] = assay: Cytotoxicity against human OVCAR3 cells assessed as cell growth at 10 uM after 48 hrs by sulforhodamine B assay; conditions: OVCAR-3, 48 h, read-out: Activity
NCI/ADR-RES = assay: Cytotoxicity against human NCI/ADR-RES cells assessed as cell growth at 10 uM after 48 hrs by sulforhodamine B assay; conditions: read-out: Activity
PC-3 [5] = assay: Cytotoxicity against human PC3 cells assessed as cell growth at 10 uM after 48 hrs by sulforhodamine B assay; conditions: PC-3, 48 h, read-out: Activity
T47D [6] = assay: Cytotoxicity against human T47D cells assessed as cell growth at 10 uM after 48 hrs by sulforhodamine B assay; conditions: read-out: Activity
SF-539 = assay: Cytotoxicity against human SF539 cells assessed as cell growth at 10 '-5 M after 48 hrs by sulforhodamine B assay; conditions: SF-539, 48 h, read-out: Activity
UACC-62 = assay: Cytotoxicity against human UACC62 cells assessed as cell growth at 10 '-5 M after 48 hrs by sulforhodamine B assay; conditions: UACC-62, 48 h, read-out: Activity
BT-549 = assay: Cytotoxicity against human BT549 cells assessed as cell growth at 10 '-5 M after 48 hrs by sulforhodamine B assay; conditions: BT-549, 48 h, read-out: Activity
Outline: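 Primary NCI-60 single-dose screen at 10 µM. Cells were grown in RPMI 1640 with 5% FBS and 2 mM L-glutamine and plated 24 h before drug addition. Compound was solubilized in DMSO, then exposed for 48 h at 37 °C under 5% CO2. Cells were TCA-fixed and stained with SRB, and absorbance was read at 515 nm. Growth was expressed relative to time-zero and untreated controls.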

T47D [7] = assay: Cytotoxicity against human T47D cells assessed as cell growth at 10 '-5 M after 48 hrs by sulforhodamine B assay; conditions: read-out: Activity
NCI-H322M = assay: Growth inhibition of human NCI-H322M cells after 48 hrs by sulforhodamine B assay; conditions: for CC50: read-out: LC50 (the source's name)
Outline: (§1)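 Adherent NCI-60 lines were grown in RPMI 1640 with 5% FBS and 2 mM L-glutamine, plated at 5000–40,000 cells/well and preincubated 24 h. They were then exposed to five concentrations (0.01–100 µM, from a DMSO stock) for 48 h at 37 °C, 5% CO2. Cells were fixed with cold TCA (10% final, 60 min, 4 °C) and stained with 0.4% SRB. Dye was solubilized in 10 mM Tris base and A515 read. GI50 was derived from time-zero, control and treated absorbances.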

HT-29 [8] = assay: Growth inhibition of human HT-29 cells after 48 hrs by sulforhodamine B assay; conditions: HT-29, 48 h; outline: as §1
LOX IMVI = assay: Growth inhibition of human LOXIMVI cells after 48 hrs by sulforhodamine B assay; outline: as §1
MDA-MB-435 = assay: Growth inhibition of human MDA-MB-435 cells after 48 hrs by sulforhodamine B assay; conditions: MDA-MB-435, 48 h; for CC50: read-out: LC50 (the source's name); outline: as §1
SK-MEL-28 = assay: Growth inhibition of human SK-MEL-28 cells after 48 hrs by sulforhodamine B assay; conditions: SK-MEL-28, 48 h; outline: as §1
SNB-75 = assay: Cytotoxicity against human SNB75 cells assessed as cell growth at 0.01 uM after 48 hrs by sulforhodamine B assay; conditions: SNB-75, 48 h, read-out: Activity

Structure (SMILES)	growth at 0.01 µM (SK-OV-3) [%]	growth at 0.01 µM (SN12C) [%]	growth at 0.1 µM (HL-60(TB)) [%]	growth at 0.1 µM (HT-29 [1]) [%]	growth at 0.1 µM (M14) [%]	growth at 0.1 µM (OVCAR-3 [2]) [%]	growth at 100 µM (PC-3 [3]) [%]	growth at 1 µM (SK-MEL-2) [%]	growth at 1 µM (MCF7) [%]	growth at 10 µM (A549) [%]	growth at 10 µM (KM12) [%]	growth at 10 µM (U-251) [%]	growth at 10 µM (OVCAR-3 [4]) [%]	growth at 10 µM (NCI/ADR-RES) [%]	growth at 10 µM (PC-3 [5]) [%]	growth at 10 µM (T47D [6]) [%]	growth at 10 µM (SF-539) [%]	growth at 10 µM (UACC-62) [%]	growth at 10 µM (BT-549) [%]	growth at 10 µM (T47D [7]) [%]	other results
Cc1ccc2nc(Nc3c(C)cccc3C)sc2c1	101	88	106	92	104	108	56	67	53	44	30	63	52	22	49	60	45.3	35.7	37.1	45.8	GI50 (NCI-H322M): > 100000 nM; TGI (NCI-H322M): > 100000 nM; CC50 (NCI-H322M): > 100000 nM; GI50 (HT-29 [8]): 629 nM; LC50 (concentration killing 50% of cells) (HT-29 [8]): > 100000 nM; TGI (HT-29 [8]): > 100000 nM; LC50 (LOX IMVI): > 100000 nM; TGI (LOX IMVI): > 100000 nM; GI50 (MDA-MB-435): 242 nM; TGI (MDA-MB-435): 822 nM; CC50 (MDA-MB-435): > 100000 nM; LC50 (SK-MEL-28): > 100000 nM; TGI (SK-MEL-28): > 100000 nM; growth at 0.01 µM (SNB-75): 80%
Clc1cccc(Cl)c1Nc1nc2cccc(Cl)c2s1	101	91	103	96	101	97	-74	71	46	-65	-96	-84	-96	-72	-68	-90	-47.5	-62.9	-67.8	-4.9	GI50 (NCI-H322M): 1460 nM; TGI (NCI-H322M): 3010 nM; CC50 (NCI-H322M): 6190 nM; GI50 (HT-29 [8]): 1290 nM; LC50 (concentration killing 50% of cells) (HT-29 [8]): 6970 nM; TGI (HT-29 [8]): 2990 nM; GI50 (LOX IMVI): 1090 nM; TGI (LOX IMVI): 2510 nM; GI50 (MDA-MB-435): 813 nM; TGI (MDA-MB-435): 2380 nM; CC50 (MDA-MB-435): 6050 nM; GI50 (SK-MEL-28): 1460 nM; LC50 (SK-MEL-28): 6020 nM; TGI (SK-MEL-28): 2960 nM; growth at 0.01 µM (SNB-75): 82%
